# Screening results as filed in PubChem BioAssay.
# OX1R antag-1 – antagonists of human orexin 1 receptor (OX1R); 330,000 compounds, 1.8% hits; O43613; OX1R-expressing cells, FRET antagonist read-out; inhibition, % at 6.6 µM; in the data active = inhibition mostly above about 38%, no sharp cut-off; inactive = mostly below about 40%;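 also: 0% = agonist challenge alone and 100% = reference antagonist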
# TAAR1 antagonist – human TAAR1 antagonism; Q96RJ0; CHO RD-HGA16 TAAR1, Fluo-8 calcium fluorescence, antagonist; inhibition, % at 3 µM; 360,000 compounds, 1.5% hits; AID 624466;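 active = inhibition above a per-plate cutoff, the mean inhibition of test compounds on that plate plus 3 SD, cut at about 49% in these data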;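 also: 0% = DMSO plus EC80 beta-PEA response and 100% = DMSO alone without agonist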
# Target sequence (Q96RJ0 whole entry, looked up): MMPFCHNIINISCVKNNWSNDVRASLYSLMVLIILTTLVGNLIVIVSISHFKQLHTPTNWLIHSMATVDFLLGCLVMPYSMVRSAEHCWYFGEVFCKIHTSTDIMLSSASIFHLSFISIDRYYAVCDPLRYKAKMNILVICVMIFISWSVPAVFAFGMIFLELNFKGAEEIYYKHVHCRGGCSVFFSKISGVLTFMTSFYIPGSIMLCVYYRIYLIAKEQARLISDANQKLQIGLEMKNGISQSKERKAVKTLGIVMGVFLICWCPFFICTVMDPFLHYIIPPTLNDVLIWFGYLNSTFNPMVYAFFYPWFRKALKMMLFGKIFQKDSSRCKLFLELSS
#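 Test system: RD-HGA16 CHO cells with stable hTAAR1 and Gα16 / Probe or stimulus: EC80 β-phenethylamine stimulus / Times: seeding 17-24 h prior, 75-min 37 °C, 30-min RT dye loading / Detection: Fluo-8 calcium-sensitive fluorescence / Read-out basis: % inhibition scaled between DMSO and EC80 PEA controls / Repeats: singlicate, one well per test compound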
# TAAR1 ag – agonists of human TAAR1; Q96RJ0; CHO RD-HGA16 TAAR1, Fluo-8 calcium fluorescence; vehicle wells 0%, saturating PEA agonist 100%; activation, % at 3 µM; 360,000 compounds, 0.99% hits;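 active = activation above the mean activation of all test compounds in the run plus 3 SD, cut at about 38% in these data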
#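 Benchmarks: low control DMSO, high control PEA (EC100); System: CHO RD-HGA16 cells carrying human TAAR1 plus Gα16; Detection: Fluo-8 fluorescence, 5 s baseline then 140 s kinetic read; Schedule: 17-24 h plating, Fluo-8 75 min 37 °C, 30 min RT; Read-out basis: % activation from peak over basal fluorescence ratio, DMSO-to-PEA scaled.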
# OX1R antag-2 – blocks the human orexin 1 receptor | O43613 | CHO/OX1R cells, Fluo-8 calcium fluorescence, orexin A | 330,000 compounds, 0.43% hits | inhibition, % at 5 µM;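 active = inhibition above its plate's threshold, mean inhibition of all tested compounds on the plate plus 3 SD, cut at about 37% in these data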;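 also: 0% = orexin A challenge wells and 100% = SB-334867-A antagonist wells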
# GPR7 antag – blocks human GPR7 receptor signaling. GPR7-expressing cells, fluorescence antagonist assay. inhibition, % at 4.4 µM. 290,000 compounds, 1.1% hits. AID 1861; in the data active = inhibition above about 16%, passing the limit was not always enough;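 also: cells stimulated with the agonist NPW; 0% = agonist with vehicle and 100% = vehicle without agonist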
# Target sequence (P48145 whole entry, looked up): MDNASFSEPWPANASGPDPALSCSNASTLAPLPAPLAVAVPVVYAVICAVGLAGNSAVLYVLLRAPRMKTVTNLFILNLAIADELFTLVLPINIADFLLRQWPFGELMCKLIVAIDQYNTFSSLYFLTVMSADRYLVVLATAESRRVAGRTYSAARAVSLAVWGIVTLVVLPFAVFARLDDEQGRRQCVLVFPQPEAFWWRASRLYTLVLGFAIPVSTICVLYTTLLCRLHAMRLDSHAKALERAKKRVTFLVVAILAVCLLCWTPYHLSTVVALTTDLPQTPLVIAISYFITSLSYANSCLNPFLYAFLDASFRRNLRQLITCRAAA
# CHO parental Ca – signal in parental CHO cells, OX1R antagonist counter-screen. parental CHO-K1, ATP-induced calcium, Fluo-8 fluorescence. inhibition, % at 5.6 µM. 330,000 compounds, 0.63% hits;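 active = inhibition above that plate's mean sample inhibition plus 3 SD, cut at about 26% in these data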;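 also: 0% = ATP-challenged DMSO wells and 100% = DMSO wells without ATP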
#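 material = parental CHO cells | also added = ATP as calcium-mobilizing challenge | dosing = single point at 5.6 µM | detection = intracellular calcium via Fluo-8 no-wash fluorescent dye | read-out = % inhibition | benchmarks = low control ATP plus DMSO, high control DMSO only | repeats = one well per compound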
# An asterisk follows results filed as active; · = not tested or not shown. This is a sample that favours compounds with a hit; in the whole collection about 4.6% have one here.
SMILES,OX1R antag-1,TAAR1 antagonist,TAAR1 ag,OX1R antag-2,GPR7 antag,CHO parental Ca
Cc1ccc2nc(C3CCCCC3)c(Cc3ccccc3)n2c1,·,-18,15,·,·,·
CCOc1ccc(N(CC(=O)NCCc2ccccc2)C(=O)CCC(=O)Nc2cc(C)ccn2)cc1,12,-21,4,-44,-7,-27
CC(OC(=O)c1cc(Br)ccc1O)C(=O)Nc1ccc(S(=O)(=O)N2CCCC2)cc1 (stereo unspecified),35,52*,13,20,·,30
CN(CC(=O)Nc1ccc(Cl)c(C(F)(F)F)c1)C(=O)C1CC(=O)N(CCc2ccccc2)C1 (stereo unspecified),·,50*,15,·,·,·
Cn1nc(C(C)(C)C)cc1C(=O)NCc1cc(F)cc2c1OCOC2,14,50*,9,29,1,23
Cc1ccccc1CSCC(=O)c1c(N)n(CC(C)C)c(=O)n(C)c1=O,24,41,29,-20,5,-9
CC(=O)NCC1COc2ccccc2O1 (stereo unspecified),2,9,4,-16,-13,-10
COc1cccc(-c2nn(C)c3sc(C(=O)NCc4ccc5c(c4)OCO5)cc23)c1,23,-3,3,-24,-2,-8
N/C(=N\c1nc(CSc2nnnn2-c2ccccc2)cc(=O)[nH]1)Nc1ccccc1,0,28,16,-7,-4,-13
CC(=O)N(Cc1ccccc1)c1nccs1,·,-16,5,·,·,·
Cc1ccc(-c2nn(-c3ccccc3)cc2/C=C/C(=O)Nc2nccs2)cc1,7,46,40*,-1,-5,-5
CC(C)(C)c1ccc2cccc(F)c2n1,·,-8,5,·,·,·
CCN(CC)S(=O)(=O)c1ccc2[nH]cc(C(=O)NCCN3CCCCCC3)c(=O)c2c1,15,6,9,14,-3,-8
CC(C)CCC(O)(CCC(C)C)C(=O)NNc1ccccc1,11,-20,3,-26,4,-25
CC(=O)Nc1ccc(S(=O)(=O)N(Cc2ccccc2)C(C)C)cc1,43*,13,9,-8,10,3
COc1ccc(CCN=c2c([N+](=O)[O-])nn(-c3cccc(C)c3)n2O)cc1OC,75*,-4,0,-30,-9,-21
Cc1cc(C)cc(N/C(N)=N/c2nc(C)cc(C)n2)c1,9,24,39*,20,-1,1
Cc1ccc(NC(=O)CNC(=O)c2ccco2)c(Cl)c1,-8,5,1,-15,17,7
O=C(NCc1ccc(F)cc1)c1ccc(N2CCc3ccccc32)c([N+](=O)[O-])c1,27,52*,0,3,-2,-6
N#Cc1ccsc1NC(=O)C1CCCN1S(=O)(=O)c1cccs1 (stereo unspecified),53*,-24,1,12,·,-13
O=C(CCCCC(=O)NCCc1ccccc1)NCCc1ccccc1,6,2,10,-16,9,-10
Cc1occc1C(=O)N/N=C/c1ccc(Cl)c([N+](=O)[O-])c1,64*,2,9,10,-2,-12
CCCS(=O)(=O)NC(=O)C1(C)CCN(C(=O)c2ccnc(Cl)c2)C1 (stereo unspecified),·,-14,0,·,·,·
O=c1ccc2cccc([N+](=O)[O-])c2[nH]1,·,-7,1,·,·,·
CC(=O)c1cccc(NC(=S)NCCc2ccc(Cl)cc2)c1,22,3,7,5,-2,0
SMILES,OX1R antag-1,TAAR1 antagonist,TAAR1 ag,OX1R antag-2,GPR7 antag,CHO parental Ca
CCn1cc(C(=O)NCC2CCCO2)c(=O)c2cc(S(=O)(=O)N(C)C)ccc21 (stereo unspecified),1,-26,1,3,-13,1
Cc1cc(NC(=O)c2cc3ccccc3o2)ccc1NC(=O)c1ccccc1,20,28,9,-22,-6,-19
Cc1ccc(-n2nc(C(=O)O)c(C)c(C#N)c2=O)cc1Cl,51*,-29,-1,-27,6,-11
Cc1ccccc1NC(=O)CN1C(=O)NC2(CCc3ccccc32)C1=O (stereo unspecified),-5,-7,1,-23,·,-4
CC(OC(=O)c1ccc(O)cc1)C(=O)Nc1ccc(Oc2ccccc2)cc1 (stereo unspecified),13,49*,3,11,·,23
CC(NCC(O)COc1ccc2ccccc2c1)c1ccccc1 (stereo unspecified),-9,32,31,-24,31,9
COc1cccc(C2=Nn3c(nnc3-c3ccccc3O)SC2)c1,15,5,0,-16,14,-11
CCOc1ccccc1NC(=O)COC(=O)c1ccc(S(=O)(=O)N2CCCC2)cc1,·,59*,12,·,·,·
O=C(NNC(=O)c1cccc2ccccc12)c1ccccc1O,22,-28,2,0,-1,-2
CCc1ccc(/C=C/C(=O)c2cc(Br)ccc(=O)c2O)cc1,15,32,27,-17,-10,-7
CC(C)[C@@H](C(=O)OCC(=O)Nc1ccc2c(c1)OCO2)N1C(=O)c2ccccc2C1=O,34,15,23,-23,-2,-34
CCC1(CC)SC(N)=NC1=O,·,-16,7,·,·,·
Cc1ccc(CNc2ncnc3cc(Cl)ccc23)cc1,31,16,0,-16,9,35*
COc1cc(OC)c(C(=O)O/N=C(\N)c2cccc(C)c2)cc1OC,36*,0,0,-14,-13,-26
Cc1ccccc1C(=O)N1CCN(C(=O)C(=O)c2cccc(C(F)(F)F)c2)CC1,·,-8,2,·,·,·
C[C@@H]1C=CCCO[C@]12C(=O)Nc1ccccc12,·,-6,0,·,·,·
NNc1nc(-c2ccccc2)nc2sc3c(c12)CCCC3,8,-17,1,-17,-8,-19
COCCCn1cc(CN2CC(N3CCN(Cc4ccccc4F)CC3)CS2(=O)=O)nn1 (stereo unspecified),·,-24,5,·,·,·
COc1ccc(-c2cc(-c3ccco3)[nH]c(=O)c2C#N)cc1OC,73*,-36,6,4,0,2
COC(=O)c1cn(NC(=O)Cc2cccc(OC)c2)c(=O)c2ccccc12,72*,-8,1,-21,1,-23
COc1ccc(-c2cnc3c(NC(C)=O)cc(-c4ccccc4OC)cn23)cc1OC,·,52*,7,·,·,·
Cc1c(-c2ccc(O)cc2)nc2nc(-c3ccccc3)c(-c3ccccc3)nn12,27,·,·,99*,-8,90*
